Our source for the GI50 values is ChEMBL document CHEMBL3596118, “Synthesis and antiproliferative activity of imidazo[1,2-a]pyrimidine Mannich bases” (2015).

Common to all, as to format: functional
For experiment [1], the system named is HeLa. The experiment can be described thus: Growth inhibition of human HeLa cells after 48 hrs by SRB assay. A digest of the protocol: (§1)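 Cells grown in DMEM with 10% FBS, 5% CO2, 37 0C; seeded at densities set by doubling time, incubated 24 hrs, then exposed continuously 48 hrs to 0.01, 0.1, 1, 10, 100 µM; DMSO-treated cells as negative control. Fixed with cold 10% TCA (4 0C, 1 hr), stained 0.057% SRB 30 min, dye dissolved in 10 mM Tris, OD 510 nm; GI50 from [(Ti-Tz)/(C-Tz)]x100 = 50.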
(In SRB staining, fixed cells bind dye roughly in proportion to their protein.)

Experiment [2] relates to MDA-MB-231. The experiment can be described thus: Growth inhibition of human MDA-MB-231 cells after 48 hrs by SRB assay. To be noted: MDA-MB-231, 48 h. The method, boiled down: as §1
Experiment [3] concerns A549. Briefly: Growth inhibition of human A549 cells after 48 hrs by SRB assay. The settings on record: A549, 48 h. A digest of the protocol: as §1
The nature of experiment [4]: Growth inhibition of human PANC1 cells after 48 hrs by SRB assay. The settings on record: PANC-1, 48 h. The method, boiled down:
as §1

On to `c1ccc(-c2nc3ncccn3c2CN2CCCCC2)cc1`, for which the GI50 (as a rule, the concentration at which growth is held to half of that of the control) in experiment [1] is 2280 nM; in experiment [2] it was 30 nM; in experiment [3], 260 nM; in experiment [4] it was 1310 nM.

For `CN1CCN(Cc2c(-c3ccccc3)nc3ncccn23)CC1`, the GI50 in experiment [1] was 930 nM; in experiment [2] it was under 10 nM; in experiment [4], 350 nM.

For the compound `c1csc(-c2nc3ncccn3c2CN2CCCC2)c1`, the GI50 in experiment [1] turned out to be 240 nM; in experiment [2] it was 200 nM; in experiment [3], 180 nM; in experiment [4], 680 nM.

On to `c1ccc(-c2nc3ncccn3c2CN2CCOCC2)cc1`, for which the GI50 was 1670 nM in experiment [1], 1410 nM in experiment [2], 210 nM in experiment [3] and 770 nM in experiment [4].

Consider `Cc1ccn2c(CN3CCN(Cc4c(C(C)(C)C)nc5nc(C)ccn45)CC3)c(C(C)(C)C)nc2n1`, for which the GI50 in experiment [1] amounted to 14500 nM; in experiment [2] it was 25700 nM; in experiment [4] it was 1400 nM.

For the compound `c1csc(-c2nc3ncccn3c2CN2CCN(Cc3c(-c4cccs4)nc4ncccn34)CC2)c1`, the GI50 in experiment [1] was 930 nM; in experiment [2], 7100 nM; in experiment [4], 3700 nM.

For `CN(Cc1c(-c2ccccc2)nc2ncccn12)c1ccccc1`, the GI50 in experiment [1] was 3120 nM; in experiment [2], 320 nM; in experiment [3], 5190 nM; in experiment [4], 5760 nM.

With `c1ccc2cc(-c3nc4ncccn4c3CN3CCN(Cc4c(-c5ccc6ccccc6c5)nc5ncccn45)CC3)ccc2c1`, the GI50 in experiment [1] was 12600 nM; in experiment [2] it was 31600 nM; in experiment [4], 79400 nM.

Consider `c1ccc(-c2nc3ncccn3c2CN2CCN(Cc3c(-c4ccccc4)nc4ncccn34)CC2)cc1`, for which the GI50 was 3240 nM in experiment [1], 270 nM in experiment [2] and 140 nM in experiment [4].

For the compound `Cc1ccc(S(=O)(=O)N2CCN(Cc3c(-c4ccccc4)nc4ncccn34)CC2)cc1`, the GI50 in experiment [1] came to 4500 nM; in experiment [2], 12900 nM; in experiment [4], 110 nM.

Consider `Cc1ccc(-c2nc3ncccn3c2CN2CCN(Cc3c(-c4ccc(C)cc4)nc4ncccn34)CC2)cc1`, for which the values for the GI50 in experiment [1], in experiment [2] and in experiment [4] were 2800 nM, 2300 nM and 380 nM, respectively.

`c1ccc(-c2nc3ncccn3c2CN2CCCC2)cc1`: the GI50 was 70 nM in experiment [1], 70 nM in experiment [2], 50 nM in experiment [3] and 60 nM in experiment [4].

On to `Clc1ccc(-c2nc3ncccn3c2CN2CCN(Cc3c(-c4ccc(Cl)cc4)nc4ncccn34)CC2)cc1`, for which the GI50 in experiment [1] was 25600 nM; in experiment [2], 4700 nM; in experiment [4], 240 nM.

On to `Clc1ccc(-c2nc3ncccn3c2CN2CCN(Cc3c(-c4ccc(Cl)cc4Cl)nc4ncccn34)CC2)c(Cl)c1`, for which the GI50 was 2720 nM in experiment [1], 210 nM in experiment [2] and 27700 nM in experiment [4].

Consider `CC(C)(C)c1nc2ncccn2c1CN1CCN(Cc2c(C(C)(C)C)nc3ncccn23)CC1`, for which the GI50 came out at 2400 nM in experiment [1], 1100 nM in experiment [2] and 3900 nM in experiment [4].

With `Cc1ccn2c(CN3CCN(Cc4c(-c5ccccc5)nc5nc(C)ccn45)CC3)c(-c3ccccc3)nc2n1`, the GI50 in experiment [1] was 12700 nM; in experiment [2], 15900 nM; in experiment [4], 600 nM.

In the case of `COc1cc(OC)n2c(CN3CCN(Cc4c(-c5ccccc5)nc5nc(OC)cc(OC)n45)CC3)c(-c3ccccc3)nc2n1`, the GI50 in experiment [1] stood at 9320 nM; in experiment [2], 120 nM; in experiment [4], 510 nM.

For the compound `Cc1ccn2c(CN3CCCCC3)c(-c3ccccc3)nc2n1`, the GI50 came out at 1710 nM in experiment [1], 30 nM in experiment [2], 4040 nM in experiment [3] and 20 nM in experiment [4].

As for `Oc1ccc(-c2nc3ncccn3c2CN2CCCCC2)cc1`, the 50% growth inhibitory concentration (GI50) came out at 4030 nM in experiment [1], 7230 nM in experiment [2], 6890 nM in experiment [3] and 200 nM in experiment [4].

Turning to `Cc1ccn2c(CN3CCCC3)c(-c3ccc(O)cc3)nc2n1`, the GI50 came out at 4760 nM in experiment [1], 1200 nM in experiment [2], 2480 nM in experiment [3] and 7280 nM in experiment [4].

On to `c1ccc(-c2nc3ncccn3c2CN2CCNCC2)cc1`, for which the GI50 stood at 720 nM in experiment [1], 26700 nM in experiment [2] and 9400 nM in experiment [4].

For the compound `COc1cccc2c1C(=O)c1c(O)c3c(c(O)c1C2=O)C[C@@](O)(C(=O)CO)C[C@@H]3O[C@H]1C[C@H](N)[C@H](O)[C@H](C)O1` [DOXORUBICIN], the GI50 is 31 nM in experiment [1], 10 nM in experiment [2], under 10 nM in experiment [3] and 10 nM in experiment [4].

Consider `Cc1ccccc1-c1nc2ncccn2c1CN1CCN(Cc2c(-c3ccccc3C)nc3ncccn23)CC1`, for which the GI50 in experiment [1] was 480 nM; in experiment [2] it was under 10 nM; in experiment [4] it was 120 nM.

In the case of `Cc1ccn2c(CN3CCCC3)c(-c3ccccc3)nc2n1`, the GI50 is 180 nM in experiment [1], 4830 nM in experiment [2], 4150 nM in experiment [3] and 150 nM in experiment [4].

Consider `Cc1ccn2c(CN3CCOCC3)c(-c3ccccc3)nc2n1`, for which the GI50 in experiment [1] came to 850 nM; in experiment [2] it was 1430 nM; in experiment [3] it was 1090 nM; in experiment [4], 1830 nM.

Turning to `Cc1ccn2c(CN3CCOCC3)c(-c3ccc(Cl)cc3)nc2n1`, the GI50 in experiment [1] stood at 160 nM; in experiment [2] it was 320 nM; in experiment [3] it was 2570 nM; in experiment [4], 1170 nM.

For `Cc1ccn2c(CN3CCCCC3)c(C(C)(C)C)nc2n1`, the GI50 in experiment [1] turned out to be 450 nM; in experiment [2], 350 nM; in experiment [3], 7390 nM; in experiment [4] it was 960 nM.

On to `CC(C)(C)c1nc2ncccn2c1CN1CCCCC1`, for which the GI50 was 30 nM in experiment [1], 1490 nM in experiment [2], 330 nM in experiment [3] and 4510 nM in experiment [4].

As for `Brc1ccc(-c2nc3ncccn3c2CN2CCN(Cc3c(-c4ccc(Br)cc4)nc4ncccn34)CC2)cc1`, the GI50 stood at 890 nM in experiment [1], 1000 nM in experiment [2] and 60 nM in experiment [4].
